In ChEMBL document CHEMBL2346495, “Evaluation of HIV-1 inhibition by stereoisomers and analogues of the sesquiterpenoid hydroquinone peyssonol A” (Bioorg Med Chem Lett, 2013):

How the values were obtained:
[1] = Cytotoxicity against human MT2 cells by XTT assay; type: cell-based
Procedure, shortened: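 Uninfected MT-2 cells, run in parallel with the antiviral screen, exposed to serially diluted compounds; viability read by XTT assay. CC50 averaged from two to four experiments.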

[2] = system: Human immunodeficiency virus 1; test: Antiviral activity against recombinant HIV1 expressing Rep-Rluc Sac II infected in human MT2 cells after 5 days by luciferase reporter gene assay; type: functional, organism-based; settings: Human immunodeficiency virus 1, MT2, 120 h
Procedure, shortened: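 MT-2 human lymphocytes infected with recombinant HIV-1 NL-Rluc (Rep-Rluc Sac II) in the presence of compounds; 5-day incubation, then cells processed and virus growth quantified by expressed luciferase. EC50 values averaged from two to four experiments.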

[3] = Therapeutic index, ratio of CC50 for human MT2 cells to EC50 for recombinant HIV1 expressing Rep-Rluc Sac II; type: cell-based; settings: read-out: Ratio CC50/EC50
Procedure, shortened: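 Therapeutic index computed as CC50 (XTT viability of uninfected MT-2 cells, serial dilutions) over EC50 (luciferase output after 5-day infection of MT-2 cells with HIV-1 NL-Rluc in the presence of compounds). Each input is averaged from two to four experiments.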

Row | SMILES | EC50 [2] [µM] | CC50 [1] [µM] | selectivity ratio [3]
1 | O=Cc1cc(O)c(CC2CCCCC2)cc1O | 4 | > 100 | > 25
2 | CC1=CC[C@H]2C(C)(C)[C@@H](Br)CC[C@]2(C)[C@@H]1Cc1cc(O)c(C=O)cc1O | 0.9 | 4 | 4
3 | CC1=C(Cc2cc(O)c(C=O)cc2O)[C@@]2(C)CC[C@H](Br)C(C)(C)[C@@H]2CC1 | 0.8 | 4 | 5
4 | CC1(C)CCC[C@@]2(C)[C@H]1CC[C@@]1(C)OC(=O)OC[C@@H]21 | 2 | 30 | 17
5 | Cc1cc(O)c(C=O)cc1O | 10 | 30 | 3
6 | C=C1CC[C@@H]2C(C)(C)[C@@H](Br)CC[C@]2(C)[C@@H]1Cc1cc(O)c(C=O)cc1O | 0.7 | 5 | 7
7 | C=C1CC[C@@H]2C(C)(C)[C@@H](Br)CC[C@]2(C)[C@H]1Cc1cc(O)c(C=O)cc1O | 0.5 | 4 | 8
8 | C=C1CC[C@H]2C(C)(C)[C@@H](Br)CC[C@]2(C)[C@H]1Cc1cc(O)c(C=O)cc1O | 0.5 | 2 | 4
9 | CC1=CC[C@H]2C(C)(C)[C@@H](Br)CC[C@]2(C)[C@@H]1Cc1cc(O)c(CC(=O)O)cc1O [PEYSSONOIC ACID A] | 50 | > 100 | > 2
10 | C=C1CC[C@H]2C(C)(C)[C@@H](Br)CC[C@]2(C)[C@@H]1Cc1cc(O)c(C=O)cc1O [PEYSSONOL A] | 1 | 4 | 4

More lines, main results first:

Row | EC50 [2] [µM] | SMILES | CC50 [1] [µM] | selectivity ratio [3]
11 | 2 | CC1(C)[C@@H](Br)CC[C@@]2(C)[C@H]1CC[C@@](C)(O)[C@H]2CO | 90 | 44
12 | 10 | CC1(C)[C@@H](Cl)CC[C@@]2(C)[C@H]1CC[C@@]1(C)OC(=O)OC[C@@H]21 | 40 | 4
13 | 5 | CC1(C)[C@@H](I)CC[C@@]2(C)[C@H]1CC[C@@]1(C)OC(=O)OC[C@@H]21 | 30 | 6
14 | 40 | CC(=O)OC[C@H]1[C@@]2(C)CC[C@H](Br)C(C)(C)[C@H]2CC[C@]1(C)O | > 100 | > 2
15 | 20 | CC(=O)OC[C@@H]1[C@@]2(C)CC[C@H](Br)C(C)(C)[C@H]2CC[C@]1(C)O | 70 | 3
16 | 10 | CC(=O)OC[C@@H]1[C@@]2(C)CC[C@H](Br)C(C)(C)[C@@H]2CC[C@@]1(C)O | 40 | 3
17 | 10 | CC(=O)OC[C@H]1[C@@]2(C)CC[C@H](Br)C(C)(C)[C@@H]2CC[C@@]1(C)O | 90 | 8
18 | 9 | CC1(C)[C@H]2CC[C@]3(C)OC(=O)OC[C@H]3[C@@]2(C)CC[C@@H]1Br | > 100 | > 11
19 | 7 | CC1(C)[C@H]2CC[C@]3(C)OC(=O)OC[C@@H]3[C@@]2(C)CC[C@@H]1Br | 70 | 9
20 | 10 | CC1(C)[C@@H](Br)CC[C@]2(C)[C@H]3COC(=O)O[C@]3(C)CC[C@@H]12 | > 100 | > 10
21 | 4 | CC1(C)[C@@H](Br)CC[C@@]2(C)[C@H]1CC[C@@]1(C)OC(=O)OC[C@@H]21 | 90 | 23
22 | 1 | CC1(C)[C@@H](Br)CC[C@@]2(C)[C@H]1CC[C@@]1(C)Oc3cc(C=O)c(O)cc3C[C@@H]21 | 5 | 5
